Screens as filed in PubChem BioAssay.
bCat nuc transl: modulators of beta-catenin nuclear translocation, primary screen, imaging, HeLa cells, immunofluorescence, high-content; nuclear translocation activity, % at 5 µM; 0.3% of 190,000 active; AID 1665, 2009;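 active = nuclear translocation activity above 50% at 5 µM, with a well cell count of 50 or more; inconclusive = wells under 50 cells across six images, flagged as toxic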;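 also: per-cell ratio of nuclear to cytoplasmic median beta-catenin stain intensity; plate controls were DMSO negative control for no effect and GSK-3 inhibitor IX positive control for full effect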
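Test system: human HeLa cells, endogenous beta-catenin. Times: 24 h compound exposure, 37°C. Measured by: beta-catenin immunofluorescence imaging with DAPI.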
ROMK primary: ROMK potassium channel modulators, primary screen, cell-based, thallium flux, MLSMR library; 2% of 130,000 active; B-score at 10 µM; Tet-inducible ROMK, thallium flux fluorescence; actives lie on both sides;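 active = signal ratio slope over the read window, or its plate-corrected B-score, at least 3 SD from the plate mean, either direction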;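 also: B-score of the F/F0 ratio slope over 7 to 12 s after thallium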
Target sequence (P48048 whole entry, looked up): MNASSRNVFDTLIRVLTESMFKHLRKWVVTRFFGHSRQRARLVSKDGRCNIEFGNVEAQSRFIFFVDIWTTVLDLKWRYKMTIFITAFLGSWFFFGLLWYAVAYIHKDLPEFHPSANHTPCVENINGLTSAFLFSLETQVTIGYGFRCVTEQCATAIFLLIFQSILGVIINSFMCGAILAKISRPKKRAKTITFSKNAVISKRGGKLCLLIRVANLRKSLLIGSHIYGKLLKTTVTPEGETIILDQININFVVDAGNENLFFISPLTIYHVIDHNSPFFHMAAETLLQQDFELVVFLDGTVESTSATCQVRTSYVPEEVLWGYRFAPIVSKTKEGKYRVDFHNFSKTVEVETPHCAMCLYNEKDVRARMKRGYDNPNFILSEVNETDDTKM
MT stabilizer: microtubule stabilizers in HeLa cells, primary screen, imaging, high-content imaging | % tubulin-high responders, % at 10 µM | 0.83% of 200,000 active | HeLa tubulin immunostaining HCS, 24 h; share of cells brighter than vehicle mean+2SD;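 active = plate Z-score above 3 for both tubulin-high and condensed-nucleus cell shares, with cell loss under 80%, at 10 µM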;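 also: anti alpha tubulin signal scored within the nucleus-defined area of each cell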
ROMK hit retest: ROMK channel modulator hit retest, confirmation, cell-based, thallium flux, duplicate, resupplied hits; normalized thallium flux (F/F0 slope) at 10 µM; fluorescence ratio; active compounds read low; shares compounds with ROMK primary; 54% of 3,000 active; AID 1917, 2009;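 active = Flux at 10 µM at least 3 SD below or above vehicle control mean in one or both replicates; inconclusive = no clear call, values can overlap the other calls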
Active calls of the source: *; u = inconclusive; x = no result shown. Most compounds without a hit are left out; they make up all but 1.9% or so of the library.

SMILES	bCat nuc transl	ROMK primary	MT stabilizer	ROMK hit retest
CC(C(=O)O)N1C(=O)c2ccccc2C1=O (configuration not stated)	x	2.9*	3	0.078
O=C(N/N=C/c1ccncc1)c1cccc(S(=O)(=O)Nc2ccc(Cl)cc2)c1	0	x	x	x
C=CCCC(=O)Nc1ccc(Br)cn1	8	2.5*	22	0.076
Cc1ccc(N=Nc2c(C)[nH][nH]c2=O)c(C)c1	x	1.3*	8	0.088
O=C(COc1ccc(S(=O)(=O)N2CCCC2)cc1)NCC1CCCO1 (configuration not stated)	2	-0.68	4	x
COC(=O)CCC(=O)Nc1sc2c(c1C#N)CCCC2	2	5.9*	5	0.089
CCCCC(=O)Nc1ccc(Br)cn1	x	-0.31	2	x
O=C(c1ccco1)N1CCN(C(=O)N2c3ccccc3Sc3ccccc32)CC1	35	-3*	14*	0.073
Cc1nc(-c2ccccn2)nc(SCC(=O)c2ccccc2)c1Cl	0	0.28	x	x
COC(=O)c1sc2nc(C)c([N+](=O)[O-])c(C)c2c1N	-2	x	5	x
O=c1[nH]c(SCc2ccc(Cl)cc2)nc2ccccc12	1	0.83	3	x
COc1cc(-c2cc(-c3ccc(O)cc3)nc(N)c2C#N)ccc1O	0	4.2*	1	0.089
CCOC(=O)N/N=C/c1cc(C)n(-c2ccccc2)c1C	1	2.4*	2	0.09
O=C(/C=C/c1ccc(S(=O)(=O)N2CCOCC2)cc1)NCc1ccccc1	-1	x	2	x
CC(=O)c1c(C)[nH]c(C(=O)Nc2cccc(S(=O)(=O)N(C)c3ccccc3)c2)c1C	0	-2.8	5	x
CCOC(=O)C1(S(=O)(=O)c2ccc(Cl)cc2)CCN(Cc2ccc(C)cc2)CC1	x	x	4	x
CC(C)(C)C1(O)CC(C(F)(F)F)=NN1C(=O)CCc1ccccc1 (configuration not stated)	0	-0.17	5	x
COc1ccc(-c2cc(C(=O)OCC(=O)N(C)C3CCS(=O)(=O)C3)c3ccccc3n2)cc1OC (configuration not stated)	5	2.6	1	x
C=C1CN(CC(=O)OC)S(=O)(=O)c2ccccc21	2	x	x	x
CC(=O)Nc1ccccc1C(=O)C(=O)Nc1ccc(C(=O)NCC2CCCO2)cc1 (configuration not stated)	3	2.5	4	x
CC(C)(C)OC(=O)C(Cc1ccc(OC(C)(C)C)cc1)NC(=O)CNC(=O)OCc1ccccc1 (configuration not stated)	-1	-2.2*	3	0.058*
O=C(NC1CCCC1)C(c1ccco1)N(Cc1ccccc1)C(=O)c1csnn1 (configuration not stated)	x	x	3	x
O=C1CN(C(=O)COc2cccc(F)c2)c2ccccc2N1	-1	x	7	x
COc1ccc2oc(=O)c(-c3nc(C)cs3)cc2c1	2	-5.1*	3	0.072
CC(C)OCC(O)CN1CCNCC1 (configuration not stated)	x	x	3	x
SMILES	bCat nuc transl	ROMK primary	MT stabilizer	ROMK hit retest
CCn1c2ccccc2c2cc(NC(=O)c3cccc(OC)c3OC)ccc21	-5	x	5	x
C=C(C)COc1ccc(-c2[nH]ncc2Oc2ccccc2OC)c(O)c1	5	1.2	4	x
O=C(Nc1ccc(Cl)cc1)Nc1nnc(-c2ccncc2)s1	x	x	3	x
Cc1[nH]nc(SCC(=O)NCCc2ccccc2)c1[N+](=O)[O-]	-2	x	1	x
O=[N+]([O-])c1cc(-c2ncccn2)c([N+](=O)[O-])s1	0	-1.2	3	0.06*
N#C/C(=C\c1c(Cl)cccc1Cl)c1nc2ccccc2[nH]1	-3	x	x	x
CCN(CC(=O)Nc1ccccc1OC)CC(=O)Nc1ccccc1-c1ccccc1	-2	2.4	20*	x
CCCCn1nc(C(=O)Oc2ccc3c(C)cc(=O)oc3c2)c2ccccc2c1=O	2	x	3	x
COc1ccc(CSC2=CS(=O)(=O)c3ccccc3N2)cc1	-5	1.5	1	x
Cc1ccc(S(=O)(=O)NCCC(=O)Nc2nnc(C3CC3)s2)cc1C	-7	-0.34	5	x
COC(=O)C1=C(C)NC(=O)CC1c1cccc(Cl)c1Cl (configuration not stated)	-2	x	3	x
CCN(CC)S(=O)(=O)c1ccc(N2C(=O)CC2(/C=C/c2ccccc2)C(=O)NC2CCCC2)cc1 (configuration not stated)	2	-1.2	2	x
CCCNC(=S)Nc1cccc(C(F)(F)F)c1	0	-0.57	6	u
CCn1c(=N)n(CC(O)COc2cccc(C)c2)c2ccccc21 (configuration not stated)	x	-3.2	4	x
Cc1cc(C)nc(SCc2nnc(SCC(=O)Nc3ccc(Cl)c(C(F)(F)F)c3)o2)n1	-5	-3.9*	1	0.064*
C/C(=N\NC(=O)CNC(=O)c1ccncc1)c1ccc(C)cc1	-1	-0.62	3	x
